Test results taken from ChEMBL document CHEMBL3414467, “Exploring the 7-oxo-thiazolo[5,4-d]pyrimidine core for the design of new human adenosine A3 receptor antagonists. Synthesis, molecular modeling studies and pharmacological evaluation” (Eur J Med Chem, 2015).

These compounds were tested against T1, Adenosine receptor A3 (Homo sapiens, UniProt P0DMS8) (assay: Antagonist activity against human adenosine A3 receptor expressed in CHO cells assessed as blockade of Cl-IB-MECA-induced inhibition of forskolin-induced cAMP production by scintillation counting method).
T1 sequence (P0DMS8 whole entry): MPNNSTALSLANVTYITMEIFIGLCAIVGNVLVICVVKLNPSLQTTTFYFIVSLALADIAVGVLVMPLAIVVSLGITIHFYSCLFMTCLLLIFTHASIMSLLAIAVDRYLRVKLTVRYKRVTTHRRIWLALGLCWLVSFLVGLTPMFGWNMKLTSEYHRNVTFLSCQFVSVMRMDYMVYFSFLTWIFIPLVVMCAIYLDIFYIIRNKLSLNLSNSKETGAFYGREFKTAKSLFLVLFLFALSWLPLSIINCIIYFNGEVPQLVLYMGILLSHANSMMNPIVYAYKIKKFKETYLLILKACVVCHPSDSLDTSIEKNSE
Format: functional, cell-based
Method in brief: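 hA3-transfected CHO cells (1 × 10⁶ cells/assay) in buffered medium pH 7.4 with 2 IU/mL adenosine deaminase and Ro 20-1724, preincubated 10 min at 37 °C; antagonists tested against 100 nM Cl-IB-MECA. Stopped with cold TCA; cAMP measured by [3H]cAMP competition binding with adrenal binding protein. IC50 from sigmoid nonlinear regression, mean of four experiments.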

IC50 [nM]	SMILES
221	Cc1nc2sc(-c3ccccc3)nc2c(=O)[nH]1
42	Cc1nc2sc(-c3ccc(Cl)cc3)nc2c(=O)[nH]1

These compounds were tested against T2, Adenosine receptor A3 (Homo sapiens) (UniProt P0DMS8) (assay: Displacement of [125I]AB-MECA from human adenosine A3 receptor expressed in CHO cell membranes at 1 uM incubated for 120 mins by scintillation counting method).
T2 sequence (whole entry): T1 sequence (P0DMS8 whole entry)
Method in brief: (§1)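 Membranes from hA3-CHO cells (50 μg protein/assay), pretreated with 2 IU/mL adenosine deaminase. Incubated with 0.5 nM [125I]AB-MECA in 50 mM Tris HCl, 10 mM MgCl2, 1 mM EDTA, pH 7.4, with six to eight compound concentrations; percent inhibition taken at 1 μM. Ki from IC50 by Cheng–Prusoff, means of four assays in duplicate.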

inhibition [%]	SMILES
47	Cc1ccc(Nc2nc3c(=O)[nH]c(C)nc3s2)cc1
6	CCOc1nc(C)nc2sc(-c3ccccc3)nc12
48	Cc1nc2sc(Nc3cccc(Cl)c3)nc2c(=O)[nH]1
45	Cc1nc2sc(Nc3ccccc3)nc2c(=O)[nH]1
15	Cc1nc2sc(-c3ccncc3)nc2c(=O)[nH]1
45	CCOc1nc(C)nc2sc(Nc3ccccc3)nc12
36	COc1ccc(Nc2nc3c(=O)[nH]c(C)nc3s2)cc1
5	CCOc1nc(C)nc2sc(-c3ccc(C)cc3)nc12
15	Cc1nc2sc(-c3ccc(O)cc3)nc2c(=O)[nH]1
8	Cc1nc2sc(-n3ccnc3)nc2c(=O)[nH]1
32	Cc1nc2sc(-c3ccc(C(F)(F)F)cc3)nc2c(=O)[nH]1
10	CCOc1nc(C)nc2sc(-c3ccc(Cl)cc3)nc12
20	Cc1nc2sc(-c3ccco3)nc2c(=O)[nH]1
28	COc1cccc(-c2nc3c(=O)[nH]c(C)nc3s2)c1

The compounds below were run against Adenosine receptor A2a (Homo sapiens) (UniProt P29274) (assay: Displacement of [3H]ZM241385 from human adenosine A2A receptor expressed in CHO cell membranes at 1 uM incubated for 60 mins by scintillation counting method).
Chain of Adenosine receptor A2a (Homo sapiens) (P29274 whole entry): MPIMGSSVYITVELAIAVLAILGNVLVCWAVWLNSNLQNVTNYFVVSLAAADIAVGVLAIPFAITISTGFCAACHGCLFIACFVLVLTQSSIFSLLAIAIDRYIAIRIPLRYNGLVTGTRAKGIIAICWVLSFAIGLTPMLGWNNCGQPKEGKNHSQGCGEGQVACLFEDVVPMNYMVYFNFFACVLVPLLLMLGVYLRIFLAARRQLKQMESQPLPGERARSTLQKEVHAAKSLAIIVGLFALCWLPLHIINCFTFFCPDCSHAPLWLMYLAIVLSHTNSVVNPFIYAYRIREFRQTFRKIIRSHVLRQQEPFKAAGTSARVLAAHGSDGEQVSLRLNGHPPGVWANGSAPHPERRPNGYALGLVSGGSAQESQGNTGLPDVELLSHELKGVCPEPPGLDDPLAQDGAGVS
Method in brief: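 Membranes from hA2A-CHO cells (50 μg protein/assay), deaminase-treated. Incubated with 1 nM [3H]ZM241385 in 50 mM Tris HCl, 10 mM MgCl2, pH 7.4 for 60 min at 4 °C. Nonspecific binding defined with 1 μM ZM241385. Test compounds at 1 μM, reported as percent inhibition. Filter separation; scintillation counting.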

inhibition [%]	SMILES
18	Cc1ccc(Nc2nc3c(=O)[nH]c(C)nc3s2)cc1
1	CCOc1nc(C)nc2sc(-c3ccccc3)nc12
21	Cc1nc2sc(Nc3cccc(Cl)c3)nc2c(=O)[nH]1
14	Cc1nc2sc(Nc3ccccc3)nc2c(=O)[nH]1
1	Cc1nc2sc(-c3ccncc3)nc2c(=O)[nH]1
3	CCOc1nc(C)nc2sc(Nc3ccccc3)nc12
1	COc1ccc(Nc2nc3c(=O)[nH]c(C)nc3s2)cc1
1	CCOc1nc(C)nc2sc(-c3ccc(C)cc3)nc12
1	Cc1nc2sc(-c3ccc(O)cc3)nc2c(=O)[nH]1
1	Cc1nc2sc(-n3ccnc3)nc2c(=O)[nH]1
37	Cc1nc2sc(-c3ccc(C(F)(F)F)cc3)nc2c(=O)[nH]1
1	Cc1nc2sc(-c3ccccc3)nc2c(=O)[nH]1
9	CCOc1nc(C)nc2sc(-c3ccc(Cl)cc3)nc12
1	Cc1nc2sc(-c3ccc(Cl)cc3)nc2c(=O)[nH]1
1	Cc1nc2sc(-c3ccco3)nc2c(=O)[nH]1
12	COc1cccc(-c2nc3c(=O)[nH]c(C)nc3s2)c1

These compounds were tested against T1, Adenosine receptor A3 (assay: Displacement of [125I]AB-MECA from human adenosine A3 receptor expressed in CHO cell membranes incubated for 120 mins by scintillation counting method).
Method in brief: as §1

Ki [nM]	SMILES
85	Cc1nc2sc(-c3ccccc3)nc2c(=O)[nH]1
18	Cc1nc2sc(-c3ccc(Cl)cc3)nc2c(=O)[nH]1

The compounds below were run against T3, Adenosine receptor A2b (Homo sapiens) (UniProt P29275) (assay: Antagonist activity against human adenosine A2B receptor expressed in CHO cells assessed as inhibition of NECA-induced cAMP production at 1 uM by scintillation counting method).
T3 sequence (whole entry): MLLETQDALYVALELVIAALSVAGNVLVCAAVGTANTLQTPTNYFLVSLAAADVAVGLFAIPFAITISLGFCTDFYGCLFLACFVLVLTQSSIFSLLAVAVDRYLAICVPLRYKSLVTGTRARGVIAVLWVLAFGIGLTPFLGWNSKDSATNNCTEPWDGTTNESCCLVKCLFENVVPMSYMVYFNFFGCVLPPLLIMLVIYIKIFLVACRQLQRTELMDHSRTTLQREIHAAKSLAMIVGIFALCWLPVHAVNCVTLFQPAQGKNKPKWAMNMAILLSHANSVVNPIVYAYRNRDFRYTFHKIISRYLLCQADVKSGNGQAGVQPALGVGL
Format: functional, cell-based
Method in brief: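 hA2B-transfected CHO cells (1 × 10⁶ cells/assay) in buffered saline-glucose medium with 2 IU/mL adenosine deaminase and Ro 20-1724, preincubated 10 min at 37 °C, stimulated with 200 nM NECA; test compounds at 1 μM, reported as percent inhibition. Stopped with cold 6% TCA, ether-extracted; cAMP measured by competition binding with [3H]cAMP and beef adrenal binding protein.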

inhibition [%]	SMILES
1	Cc1ccc(Nc2nc3c(=O)[nH]c(C)nc3s2)cc1
1	CCOc1nc(C)nc2sc(-c3ccccc3)nc12
1	Cc1nc2sc(Nc3cccc(Cl)c3)nc2c(=O)[nH]1
1	Cc1nc2sc(Nc3ccccc3)nc2c(=O)[nH]1
1	Cc1nc2sc(-c3ccncc3)nc2c(=O)[nH]1
1	CCOc1nc(C)nc2sc(Nc3ccccc3)nc12
1	COc1ccc(Nc2nc3c(=O)[nH]c(C)nc3s2)cc1
1	CCOc1nc(C)nc2sc(-c3ccc(C)cc3)nc12
1	Cc1nc2sc(-c3ccc(O)cc3)nc2c(=O)[nH]1
1	Cc1nc2sc(-n3ccnc3)nc2c(=O)[nH]1
1	Cc1nc2sc(-c3ccc(C(F)(F)F)cc3)nc2c(=O)[nH]1
1	Cc1nc2sc(-c3ccccc3)nc2c(=O)[nH]1
1	CCOc1nc(C)nc2sc(-c3ccc(Cl)cc3)nc12
1	Cc1nc2sc(-c3ccc(Cl)cc3)nc2c(=O)[nH]1
2	Cc1nc2sc(-c3ccco3)nc2c(=O)[nH]1
4	COc1cccc(-c2nc3c(=O)[nH]c(C)nc3s2)c1

The compounds below were run against T4, Adenosine receptor A1 (Homo sapiens) (UniProt P30542) (assay: Displacement of [3H]DPCPX from human adenosine A1 receptor expressed in CHO cell membranes at 1 uM incubated for 120 mins by scintillation counting method).
T4 sequence (whole entry): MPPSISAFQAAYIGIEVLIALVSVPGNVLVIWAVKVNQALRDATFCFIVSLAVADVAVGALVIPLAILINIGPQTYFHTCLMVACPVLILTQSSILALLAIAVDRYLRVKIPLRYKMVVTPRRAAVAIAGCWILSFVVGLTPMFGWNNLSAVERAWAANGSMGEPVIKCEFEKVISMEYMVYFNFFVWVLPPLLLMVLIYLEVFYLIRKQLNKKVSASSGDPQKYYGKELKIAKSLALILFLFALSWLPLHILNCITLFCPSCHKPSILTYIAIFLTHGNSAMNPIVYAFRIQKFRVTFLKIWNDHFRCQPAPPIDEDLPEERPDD
Method in brief: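 Membranes from hA1-CHO cells (50 μg protein/assay), pretreated with adenosine deaminase 2 IU/mL, 30 min at 37 °C. Incubated with 1 nM [3H]DPCPX in 50 mM Tris HCl pH 7.4 for 120 min at 25 °C. Nonspecific binding defined with 1 μM DPCPX. Test compounds at 1 μM, reported as percent inhibition. Separation by GF/B filtration; read by scintillation counting.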

inhibition [%]	SMILES
20	Cc1ccc(Nc2nc3c(=O)[nH]c(C)nc3s2)cc1
11	CCOc1nc(C)nc2sc(-c3ccccc3)nc12
44	Cc1nc2sc(Nc3cccc(Cl)c3)nc2c(=O)[nH]1
24	Cc1nc2sc(Nc3ccccc3)nc2c(=O)[nH]1
1	Cc1nc2sc(-c3ccncc3)nc2c(=O)[nH]1
2	CCOc1nc(C)nc2sc(Nc3ccccc3)nc12
1	COc1ccc(Nc2nc3c(=O)[nH]c(C)nc3s2)cc1
1	CCOc1nc(C)nc2sc(-c3ccc(C)cc3)nc12
1	Cc1nc2sc(-c3ccc(O)cc3)nc2c(=O)[nH]1
1	Cc1nc2sc(-n3ccnc3)nc2c(=O)[nH]1
1	Cc1nc2sc(-c3ccc(C(F)(F)F)cc3)nc2c(=O)[nH]1
11	Cc1nc2sc(-c3ccccc3)nc2c(=O)[nH]1
6	CCOc1nc(C)nc2sc(-c3ccc(Cl)cc3)nc12
1	Cc1nc2sc(-c3ccc(Cl)cc3)nc2c(=O)[nH]1
37	Cc1nc2sc(-c3ccco3)nc2c(=O)[nH]1
1	COc1cccc(-c2nc3c(=O)[nH]c(C)nc3s2)c1
